Legend:
Assay in all cases: Two-electrode voltage-clamp recordings, Xenopus oocytes
Type in all cases: cell-based
GluN1/2A-(2D S2) = GluN1/2A-(2D S2) (Rattus norvegicus, UniProt P35439+Q00959, D675E/D715E/E790M/F680L/F708Y/G712R/G740R/G786D/H674Q/I755V/K668R/K738M/M788I/N696S/P770R/Q661T/Q703S/Q766H/Q774P/R681K/R692K/R711P/R741K/S677Y/S719Q/S758T/T663S/T706V/T722A/T793R/T797S/V718T/V783L/Y676Q/Y700D/Y754K); settings: 100 μM glutamate + 3 μM glycine; N.E. = no effect at 10 μM TCN-201
Method in brief: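 cRNA from linearized constructs injected into female Xenopus laevis oocytes. Two-electrode voltage clamp done 3–4 d later at 23°C, holding at −40 mV, in 90 NaCl, 1 KCl, 10 HEPES, 0.5 BaCl₂, 0.01 EDTA (mM), pH 7.4. […] Max inhibition is (control − residual at saturating compound)/control.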

GluN1/GluN2A V783S = GluN1/GluN2A V783S (Rattus norvegicus, UniProt P35439+Q00959, V783S); settings: 100 μM glutamate + 3 μM glycine
GluN1/GluN2A V783H = GluN1/GluN2A V783H (Rattus norvegicus, UniProt P35439+Q00959, V783H); settings: 100 μM glutamate + 3 μM glycine
GluN1/GluN2A Q781A = GluN1/GluN2A Q781A (Rattus norvegicus, UniProt P35439+Q00959, Q781A); settings: 100 μM glutamate + 3 μM glycine
GluN1/GluN2A G786A = GluN1/GluN2A G786A (Rattus norvegicus, UniProt P35439+Q00959, G786A); settings: 100 μM glutamate + 3 μM glycine
GluN1/GluN2A E789A = GluN1/GluN2A E789A (Rattus norvegicus, UniProt P35439+Q00959, E789A); settings: 100 μM glutamate + 3 μM glycine
GluN1/2A-(2D S1+S2) = GluN1/2A-(2D S1+S2) (Rattus norvegicus, UniProt P35439+Q00959, A414R/D421P/D675E/D715E/DELINS438-452SQLNRTHSPPPDAPRPE/E427G/E790M/F680L/F708Y/G712R/G740R/G786D/H674Q/I408V/I422A/I755V/K454R/K466R/K472G/K668R/K738M/L425I/M788I/N404Q/N432D/N490D/N491G/N696S/P770R/Q661T/Q703S/Q766H/Q774P/R469H/R681K/R692K/R711P/R741K/S407T/S468A/S538A/S677Y/S719Q/S758T/T426S/T433S/T474S/T663S/T706V/T722A/T793R/T797S/V409A/V430I/V471I/V489I/V501F/V506D/V509I/V521I/V718T/V783L/Y676Q/Y700D/Y754K); settings: 100 μM glutamate plus 30 μM glycine

- TCN-201 activity IC50 (GluN1/2A-(2D S2)): no inhibition was observed and N.E.
- TCN-201 activity Max. % inhibition (GluN1/GluN2A V783S): 89 ± 3%
- TCN-201 activity nH (GluN1/GluN2A V783S): 1.4
- TCN-201 activity Max. % inhibition (GluN1/GluN2A V783H): 93 ± 4%
- TCN-201 activity nH (GluN1/GluN2A V783H): 0.9
- TCN-201 activity Max. % inhibition (GluN1/GluN2A Q781A): 94 ± 2%
- TCN-201 activity nH (GluN1/GluN2A Q781A): 1.9
- TCN-201 activity Max. % inhibition (GluN1/GluN2A G786A): 87 ± 3%
- TCN-201 activity nH (GluN1/GluN2A G786A): 1.8
- TCN-201 activity Max. % inhibition (GluN1/GluN2A E789A): 96 ± 1%
- TCN-201 activity nH (GluN1/GluN2A E789A): 1.4
- Inhibition by 3 μM TCN-201 (GluN1/2A-(2D S1+S2)): abolished
Compound: O=C(NNC(=O)c1ccc(CNS(=O)(=O)c2ccc(F)c(Cl)c2)cc1)c1ccccc1 [TCN-201, 3-chloro-4-fluoro-N-[(4-[(2-(phenylcarbonyl)hydrazino)carbonyl]phenyl)methyl]-benzenesulfonamide]
